Assay results taken from ChEMBL document CHEMBL5058577, “EUbOPEN Chemogenomics Library 2 (Multiplex)” (2022).

Test system: U2OS
Assay: Multiplex assay against U2OS
Assay type: toxicity, cell-based
Settings: human
Summary of the method: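 Cells stained live at seeding with Hoechst33342, BioTracker Green Microtubule Cytoskeleton Dye, MitoTracker Red and Annexin V Alexa Fluor 680 were imaged on a CQ1 microscope at 37°C and 5% CO2 after compound addition. Their classification by CellPathfinder machine-learning gating ran from Hoechst high-intensity objects versus normal cells, to healthy, pyknosed or fragmented nuclei among normal cells, to mitotic or apoptotic among pyknosed cells. Tubulin, mitochondrial-mass and membrane-permeability phenotypes are per cents of healthy-nucleus cells.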

[1] = 12 h, 1 µM, compound concentration 1 uM, replicate 1
[2] = 12 h, 1 µM, compound concentration 1 uM, replicate 2
[3] = 12 h, 10 µM, compound concentration 10 uM, replicate 1
[4] = 12 h, 10 µM, compound concentration 10 uM, replicate 2
[5] = 24 h, 1 µM, compound concentration 1 uM, replicate 1
[6] = 24 h, 1 µM, compound concentration 1 uM, replicate 2
[7] = 24 h, 10 µM, compound concentration 10 uM, replicate 1
[8] = 24 h, 10 µM, compound concentration 10 uM, replicate 2
[9] = 48 h, 1 µM, compound concentration 1 uM, replicate 1
[10] = 48 h, 1 µM, compound concentration 1 uM, replicate 2
[11] = 48 h, 10 µM, compound concentration 10 uM, replicate 1
[12] = 48 h, 10 µM, compound concentration 10 uM, replicate 2

C[C@H]1[C@H]2CC[C@H]3[C@@H]4CC=C5C[C@@H](N(C)C)CC[C@]5(C)[C@H]4CC[C@]23CN1C [CONESSINE]
Population Apoptotic (%) [1]: 80%
Population Fragmented Nuclei (%) [1]: 23%
Population Healthy Nuclei (%) [1]: 70%
Population Hoechst High Intensity Objects (%) [1]: 2%
Population Membrane Permeable-Phenotype (%) [1]: 5%
Population Mitochondria Different-Phenotype (%) [1]: 1%
Population Mitotic Cells (%) [1]: 20%
Population Normal (%) [1]: 97%
Population Pyknosed Nuclei (%) [1]: 6%
Population Tubulin-Different-Phenotype (%) [1]: 2%
Total Cell Count [1]: 248
Population Apoptotic (%) [2]: 58%
Population Fragmented Nuclei (%) [2]: 16%
Population Healthy Nuclei (%) [2]: 73%
Population Hoechst High Intensity Objects (%) [2]: 1%
Population Mitochondria Different-Phenotype (%) [2]: 2%
Population Mitotic Cells (%) [2]: 41%
Population Normal (%) [2]: 98%
Population Pyknosed Nuclei (%) [2]: 9%
Population Tubulin-Different-Phenotype (%) [2]: 3%
Total Cell Count [2]: 124
Population Apoptotic (%) [3]: 55%
Population Fragmented Nuclei (%) [3]: 19%
Population Healthy Nuclei (%) [3]: 71%
Population Hoechst High Intensity Objects (%) [3]: 2%
Population Membrane Permeable-Phenotype (%) [3]: 5%
Population Mitochondria Different-Phenotype (%) [3]: 0%
Population Mitotic Cells (%) [3]: 45%
Population Normal (%) [3]: 97%
Population Pyknosed Nuclei (%) [3]: 8%
Population Tubulin-Different-Phenotype (%) [3]: 1%
Total Cell Count [3]: 237
Population Apoptotic (%) [4]: 100%
Population Fragmented Nuclei (%) [4]: 17%
Population Healthy Nuclei (%) [4]: 68%
Population Hoechst High Intensity Objects (%) [4]: 0%
Population Membrane Permeable-Phenotype (%) [4]: 8%
Population Mitochondria Different-Phenotype (%) [4]: 5%
Population Mitotic Cells (%) [4]: 0%
Population Normal (%) [4]: 99%
Population Pyknosed Nuclei (%) [4]: 13%
Population Tubulin-Different-Phenotype (%) [4]: 6%
Total Cell Count [4]: 107
Population Apoptotic (%) [5]: 90%
Population Fragmented Nuclei (%) [5]: 18%
Population Healthy Nuclei (%) [5]: 74%
Population Hoechst High Intensity Objects (%) [5]: 2%
Population Membrane Permeable-Phenotype (%) [5]: 6%
Population Mitochondria Different-Phenotype (%) [5]: 1%
Population Mitotic Cells (%) [5]: 9%
Population Normal (%) [5]: 97%
Population Pyknosed Nuclei (%) [5]: 7%
Population Tubulin-Different-Phenotype (%) [5]: 3%
Total Cell Count [5]: 307
Population Apoptotic (%) [6]: 100%
Population Fragmented Nuclei (%) [6]: 11%
Population Healthy Nuclei (%) [6]: 81%
Population Hoechst High Intensity Objects (%) [6]: 1%
Population Membrane Permeable-Phenotype (%) [6]: 8%
Population Mitochondria Different-Phenotype (%) [6]: 5%
Population Mitotic Cells (%) [6]: 0%
Population Normal (%) [6]: 98%
Population Tubulin-Different-Phenotype (%) [6]: 7%
Total Cell Count [6]: 153
Population Apoptotic (%) [7]: 65%
Population Fragmented Nuclei (%) [7]: 20%
Population Healthy Nuclei (%) [7]: 71%
Population Hoechst High Intensity Objects (%) [7]: 2%
Population Membrane Permeable-Phenotype (%) [7]: 2%
Population Mitochondria Different-Phenotype (%) [7]: 0%
Population Mitotic Cells (%) [7]: 35%
Population Normal (%) [7]: 97%
Population Pyknosed Nuclei (%) [7]: 7%
Population Tubulin-Different-Phenotype (%) [7]: 1%
Total Cell Count [7]: 265
Population Apoptotic (%) [8]: 100%
Population Fragmented Nuclei (%) [8]: 19%
Population Hoechst High Intensity Objects (%) [8]: 4%
Population Membrane Permeable-Phenotype (%) [8]: 10%
Population Mitochondria Different-Phenotype (%) [8]: 4%
Population Mitotic Cells (%) [8]: 0%
Population Normal (%) [8]: 95%
Population Pyknosed Nuclei (%) [8]: 8%
Population Tubulin-Different-Phenotype (%) [8]: 9%
Total Cell Count [8]: 134
Population Apoptotic (%) [9]: 83%
Population Fragmented Nuclei (%) [9]: 16%
Population Healthy Nuclei (%) [9]: 79%
Population Hoechst High Intensity Objects (%) [9]: 2%
Population Membrane Permeable-Phenotype (%) [9]: 4%
Population Mitochondria Different-Phenotype (%) [9]: 2%
Population Mitotic Cells (%) [9]: 16%
Population Normal (%) [9]: 97%
Population Pyknosed Nuclei (%) [9]: 4%
Population Tubulin-Different-Phenotype (%) [9]: 1%
Total Cell Count [9]: 430
Population Apoptotic (%) [10]: 86%
Population Healthy Nuclei (%) [10]: 73%
Population Mitochondria Different-Phenotype (%) [10]: 0%
Population Mitotic Cells (%) [10]: 13%
Population Pyknosed Nuclei (%) [10]: 9%
Population Tubulin-Different-Phenotype (%) [10]: 2%
Total Cell Count [10]: 227
Population Apoptotic (%) [11]: 89%
Population Fragmented Nuclei (%) [11]: 19%
Population Healthy Nuclei (%) [11]: 73%
Population Hoechst High Intensity Objects (%) [11]: 1%
Population Membrane Permeable-Phenotype (%) [11]: 4%
Population Mitochondria Different-Phenotype (%) [11]: 2%
Population Mitotic Cells (%) [11]: 10%
Population Normal (%) [11]: 98%
Population Pyknosed Nuclei (%) [11]: 7%
Population Tubulin-Different-Phenotype (%) [11]: 3%
Total Cell Count [11]: 370
Population Apoptotic (%) [12]: 85%
Population Fragmented Nuclei (%) [12]: 15%
Population Healthy Nuclei (%) [12]: 72%
Population Hoechst High Intensity Objects (%) [12]: 6%
Population Membrane Permeable-Phenotype (%) [12]: 9%
Population Mitochondria Different-Phenotype (%) [12]: 5%
Population Mitotic Cells (%) [12]: 15%
Population Normal (%) [12]: 93%
Population Pyknosed Nuclei (%) [12]: 12%
Population Tubulin-Different-Phenotype (%) [12]: 6%
Total Cell Count [12]: 175

CN(C)CCCc1cc(C(=O)Nc2ccc(-c3ccncc3)cc2)ccc1O.Cl.Cl
Population Apoptotic (%) [1]: 89%
Population Fragmented Nuclei (%) [1]: 29%
Population Healthy Nuclei (%) [1]: 60%
Population Hoechst High Intensity Objects (%) [1]: 2%
Population Membrane Permeable-Phenotype (%) [1]: 6%
Population Mitochondria Different-Phenotype (%) [1]: 0%
Population Mitotic Cells (%) [1]: 10%
Population Normal (%) [1]: 97%
Population Pyknosed Nuclei (%) [1]: 9%
Population Tubulin-Different-Phenotype (%) [1]: 3%
Total Cell Count [1]: 199
Population Apoptotic (%) [2]: 100%
Population Fragmented Nuclei (%) [2]: 10%
Population Healthy Nuclei (%) [2]: 75%
Population Hoechst High Intensity Objects (%) [2]: 0%
Population Membrane Permeable-Phenotype (%) [2]: 2%
Population Mitochondria Different-Phenotype (%) [2]: 1%
Population Mitotic Cells (%) [2]: 0%
Population Normal (%) [2]: 99%
Population Pyknosed Nuclei (%) [2]: 13%
Population Tubulin-Different-Phenotype (%) [2]: 0%
Total Cell Count [2]: 124
Population Apoptotic (%) [3]: 77%
Population Fragmented Nuclei (%) [3]: 28%
Population Healthy Nuclei (%) [3]: 62%
Population Hoechst High Intensity Objects (%) [3]: 4%
Population Membrane Permeable-Phenotype (%) [3]: 7%
Population Mitochondria Different-Phenotype (%) [3]: 1%
Population Mitotic Cells (%) [3]: 22%
Population Normal (%) [3]: 95%
Population Pyknosed Nuclei (%) [3]: 9%
Population Tubulin-Different-Phenotype (%) [3]: 2%
Total Cell Count [3]: 237
Population Apoptotic (%) [4]: 42%
Population Fragmented Nuclei (%) [4]: 24%
Population Healthy Nuclei (%) [4]: 63%
Population Hoechst High Intensity Objects (%) [4]: 1%
Population Membrane Permeable-Phenotype (%) [4]: 4%
Population Mitochondria Different-Phenotype (%) [4]: 8%
Population Mitotic Cells (%) [4]: 57%
Population Normal (%) [4]: 98%
Population Pyknosed Nuclei (%) [4]: 12%
Total Cell Count [4]: 113
Population Apoptotic (%) [5]: 100%
Population Fragmented Nuclei (%) [5]: 28%
Population Healthy Nuclei (%) [5]: 65%
Population Hoechst High Intensity Objects (%) [5]: 2%
Population Membrane Permeable-Phenotype (%) [5]: 5%
Population Mitochondria Different-Phenotype (%) [5]: 2%
Population Mitotic Cells (%) [5]: 0%
Population Normal (%) [5]: 97%
Population Pyknosed Nuclei (%) [5]: 6%
Population Tubulin-Different-Phenotype (%) [5]: 3%
Total Cell Count [5]: 247
Population Apoptotic (%) [6]: 94%
Population Fragmented Nuclei (%) [6]: 11%
Population Healthy Nuclei (%) [6]: 77%
Population Hoechst High Intensity Objects (%) [6]: 4%
Population Membrane Permeable-Phenotype (%) [6]: 7%
Population Mitochondria Different-Phenotype (%) [6]: 5%
Population Mitotic Cells (%) [6]: 5%
Population Normal (%) [6]: 95%
Population Pyknosed Nuclei (%) [6]: 11%
Population Tubulin-Different-Phenotype (%) [6]: 5%
Total Cell Count [6]: 178
Population Apoptotic (%) [7]: 72%
Population Fragmented Nuclei (%) [7]: 28%
Population Healthy Nuclei (%) [7]: 58%
Population Hoechst High Intensity Objects (%) [7]: 4%
Population Membrane Permeable-Phenotype (%) [7]: 6%
Population Mitochondria Different-Phenotype (%) [7]: 3%
Population Mitotic Cells (%) [7]: 27%
Population Normal (%) [7]: 95%
Population Pyknosed Nuclei (%) [7]: 13%
Population Tubulin-Different-Phenotype (%) [7]: 1%
Total Cell Count [7]: 257
Population Apoptotic (%) [8]: 66%
Population Fragmented Nuclei (%) [8]: 21%
Population Healthy Nuclei (%) [8]: 63%
Population Hoechst High Intensity Objects (%) [8]: 0%
Population Membrane Permeable-Phenotype (%) [8]: 4%
Population Mitochondria Different-Phenotype (%) [8]: 8%
Population Mitotic Cells (%) [8]: 33%
Population Normal (%) [8]: 100%
Population Pyknosed Nuclei (%) [8]: 15%
Population Tubulin-Different-Phenotype (%) [8]: 2%
Total Cell Count [8]: 118
Population Apoptotic (%) [9]: 88%
Population Fragmented Nuclei (%) [9]: 25%
Population Healthy Nuclei (%) [9]: 69%
Population Hoechst High Intensity Objects (%) [9]: 3%
Population Membrane Permeable-Phenotype (%) [9]: 5%
Population Mitochondria Different-Phenotype (%) [9]: 3%
Population Mitotic Cells (%) [9]: 11%
Population Normal (%) [9]: 96%
Population Pyknosed Nuclei (%) [9]: 5%
Population Tubulin-Different-Phenotype (%) [9]: 3%
Total Cell Count [9]: 338
Population Apoptotic (%) [10]: 93%
Population Fragmented Nuclei (%) [10]: 15%
Population Healthy Nuclei (%) [10]: 71%
Population Membrane Permeable-Phenotype (%) [10]: 7%
Population Mitotic Cells (%) [10]: 6%
Population Pyknosed Nuclei (%) [10]: 13%
Population Tubulin-Different-Phenotype (%) [10]: 4%
Total Cell Count [10]: 259
Population Apoptotic (%) [11]: 74%
Population Fragmented Nuclei (%) [11]: 25%
Population Healthy Nuclei (%) [11]: 61%
Population Hoechst High Intensity Objects (%) [11]: 5%
Population Membrane Permeable-Phenotype (%) [11]: 5%
Population Mitochondria Different-Phenotype (%) [11]: 3%
Population Mitotic Cells (%) [11]: 25%
Population Normal (%) [11]: 94%
Population Pyknosed Nuclei (%) [11]: 12%
Population Tubulin-Different-Phenotype (%) [11]: 5%
Total Cell Count [11]: 352
Population Apoptotic (%) [12]: 68%
Population Fragmented Nuclei (%) [12]: 20%
Population Healthy Nuclei (%) [12]: 63%
Population Hoechst High Intensity Objects (%) [12]: 4%
Population Membrane Permeable-Phenotype (%) [12]: 13%
Population Mitochondria Different-Phenotype (%) [12]: 8%
Population Mitotic Cells (%) [12]: 32%
Population Normal (%) [12]: 95%
Population Pyknosed Nuclei (%) [12]: 16%
Population Tubulin-Different-Phenotype (%) [12]: 9%
Total Cell Count [12]: 160
